The term ED50 denotes the dose that gives a 50% effect, or the effect in half of the subjects. The inhibition in vivo is the percentage by which the read-out fell short of the control. What is called IC50 is the concentration that inhibits the measured activity by half. Broadly, the Inhibition is the drop in the measured response relative to a control, in per cent.

Structures are written as SMILES.

The values below come from ChEMBL document CHEMBL1129750, “Bicyclic N-hydroxyurea inhibitors of 5-lipoxygenase: pharmacodynamic, pharmacokinetic, and in vitro metabolic studies characterizing N-hydroxy-N-(2,3-dihydro-6-(phenylmethoxy)-3-benzofuranyl)urea” (J Med Chem, 1996).

One data set relates to Canis familiaris. Nature of the data set: Compound was administered intravenously in dog to evaluate plasma clearance values. The class given is ADME, organism-based, Canis lupus familiaris. The settings on record: in vivo, iv. The gist of the method:
(§1)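 IV infusion over 15 min via saphenous (monkey) or cephalic (dog) vein catheter, 1–1.4 mg/kg in 7.5% (w/v) aqueous (2-hydroxypropyl)-β-cyclodextrin; male cynomolgus monkeys and beagle dogs, N = 3. Chilled plasma analysed by HPLC. Noncompartmental parameters were estimated per animal and then averaged. CLp = dose/AUC, with AUC by linear/log-linear trapezoidal rule.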

Data set [1] can be described thus: Compound was administered intravenously in monkey to evaluate plasma clearance values. The class given is ADME, organism-based. To be noted: simiiformes, in vivo, iv. The gist of the method: as §1
The test system of data set [2] is Mus musculus. In words: Compound was administered intravenously in mouse to evaluate half life; ID= Iinsufficient data to calculate parameter. The class given is ADME, organism-based. To be noted: in vivo, iv. An outline of the steps: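 Male CD-1 mice given 0.5 mg/kg IV by lateral tail vein over 5–10 s, in ethanol/propylene glycol 30:70 v/v; N = 3 per time point with terminal sampling under ether. Plasma HPLC, LOQ 0.05 μg/mL. Mean concentration per time point before noncompartmental analysis. Half-life from slope of log-concentration profile; CLp = dose/AUC.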

In data set [3] the test system is Mus musculus. In words: Compound was tested to inhibit Leukotriene formation in mouse sensitized with 1BD8 cells after 7 hr of compound administration, activity expressed as percent of control. The data set is classed as functional. The arrangement: concentration or dose not given beside the values.
The target of data set [4] is T1, Polyunsaturated fatty acid 5-lipoxygenase (Mus musculus) (UniProt P48999).
T1 sequence (whole entry): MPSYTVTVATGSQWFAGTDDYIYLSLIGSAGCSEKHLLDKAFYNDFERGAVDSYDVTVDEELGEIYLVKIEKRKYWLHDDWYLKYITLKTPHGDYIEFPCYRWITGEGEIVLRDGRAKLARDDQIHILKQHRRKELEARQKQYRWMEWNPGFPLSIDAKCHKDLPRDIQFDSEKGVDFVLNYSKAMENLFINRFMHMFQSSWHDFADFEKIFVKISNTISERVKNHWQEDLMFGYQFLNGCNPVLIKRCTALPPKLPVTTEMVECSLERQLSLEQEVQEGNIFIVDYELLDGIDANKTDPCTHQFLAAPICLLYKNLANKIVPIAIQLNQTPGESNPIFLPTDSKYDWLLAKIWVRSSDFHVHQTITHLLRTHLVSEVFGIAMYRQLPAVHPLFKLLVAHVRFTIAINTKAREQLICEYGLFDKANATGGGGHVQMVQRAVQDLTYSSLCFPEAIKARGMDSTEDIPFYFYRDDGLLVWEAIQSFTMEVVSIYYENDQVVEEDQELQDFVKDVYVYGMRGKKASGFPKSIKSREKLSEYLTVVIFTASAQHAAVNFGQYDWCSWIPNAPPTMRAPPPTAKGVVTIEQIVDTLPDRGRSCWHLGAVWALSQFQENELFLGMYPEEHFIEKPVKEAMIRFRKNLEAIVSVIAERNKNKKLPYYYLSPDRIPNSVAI
In words: Inhibition of leukotriene formation in A-23187-stimulated mouse whole blood using […] ex vivo, activity expressed as percent of control. The data set is classed as functional, tissue-based. On the set-up: scale not given: the % may be the effect or the level left.

The species named for data set [5] is Mus musculus. Nature of the data set: Compound was tested to inhibit Leukotriene formation in A-23187-stimulated mouse whole blood using […] ex vivo. The class given is functional. The settings on record: Mus musculus, Blood; read-out: ED50.
Data set [6] is filed under the species Mus musculus. Nature of the data set: Glucuronidation rates in mouse liver microsomes. The data set is classed as functional. The gist of the method:
(§2)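 Liver microsomes (fresh male CD-1 mouse >10 weeks, or frozen human donor) at 0.25–1.0 mg/mL protein. Incubated with 2.5 mM substrate, 15 mM [14C]UDP-glucuronic acid, 10 mM MgCl2 and 2% BSA in 100 mM sodium phosphate pH 7.4, at 37 °C for 1–4 h. Stopped with 20% acetonitrile; glucuronide quantified by HPLC. Mean of duplicates.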
Background: Microsomes from liver hold many membrane-bound enzymes, among them those of drug oxidation.

The subject of data set [7] is Mus musculus. Nature of the data set: Maximum inhibition of LTB4 at dose 2 mg/kg in mouse. The data set is classed as functional.
Data set [8] has as its system Mus musculus. In words: Percentage inhibition of LTB4 after 6 hr at dose 2 mg/kg in mouse. The data set is classed as functional.
The species named for a further data set is Homo sapiens. In words: Glucuronidation rates in human liver microsomes. The class given is functional. An outline of the steps: as §2
For data set [9], the species on record is Mus musculus. Nature of the data set: Inhibition of Leukotriene formation in mouse adoptive peritoneal anaphylaxis assay ex vivo. The data set is classed as functional. To be noted: Mus musculus.
In data set [10] the target is T2, Polyunsaturated fatty acid 5-lipoxygenase (Rattus norvegicus, UniProt P12527).
T2 sequence (P12527 whole entry): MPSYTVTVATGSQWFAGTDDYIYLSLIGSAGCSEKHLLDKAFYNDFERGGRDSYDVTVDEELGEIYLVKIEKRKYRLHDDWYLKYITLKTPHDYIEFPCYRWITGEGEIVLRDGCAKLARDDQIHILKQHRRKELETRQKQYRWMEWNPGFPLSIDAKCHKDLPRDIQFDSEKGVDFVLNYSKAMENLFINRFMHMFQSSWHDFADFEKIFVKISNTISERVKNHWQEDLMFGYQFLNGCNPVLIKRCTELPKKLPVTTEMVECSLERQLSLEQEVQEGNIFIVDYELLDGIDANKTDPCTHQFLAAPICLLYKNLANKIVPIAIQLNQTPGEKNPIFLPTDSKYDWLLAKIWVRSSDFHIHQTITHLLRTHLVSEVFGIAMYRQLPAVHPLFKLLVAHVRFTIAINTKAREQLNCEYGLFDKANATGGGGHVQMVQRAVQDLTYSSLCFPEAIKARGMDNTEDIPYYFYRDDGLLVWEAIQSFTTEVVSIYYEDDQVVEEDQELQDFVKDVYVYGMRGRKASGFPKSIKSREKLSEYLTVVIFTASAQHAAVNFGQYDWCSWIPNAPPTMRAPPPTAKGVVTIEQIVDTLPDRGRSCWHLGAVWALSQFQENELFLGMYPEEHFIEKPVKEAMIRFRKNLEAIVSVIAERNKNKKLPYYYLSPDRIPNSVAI
In words: Inhibitory activity against rat 5-lipoxygenase by using continuous oxygen consumption assay. The gist of the method: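 Semipurified cytosolic 5-LO from rat basophilic leukemia (RBL-1) cells; continuous oxygen-electrode assay of oxygen consumption; IC50.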

The species named for data set [11] is Mus musculus. In words: Percentage inhibition of LTB4 formation after 6 hr in mouse. The data set is classed as functional.
Data set [12] has as its system Mus musculus. Nature of the data set: Maximum inhibition of LTB4 formation at dose 15 mg/kg in mouse. The data set is classed as functional.

Regarding `NC(=O)N(O)C1COc2cc(OCc3ccccc3)ccc21` (single isomer, unassigned; (-)), the figures for the Clp (in the data set with Canis familiaris; in data set [1]) were 10.9 mL/min and 10.3 mL/min, respectively. Moreover, the T1/2 entry in the data set on Mus musculus [2] is recorded as “Insufficient data”.

Regarding `CC(c1cc2ccccc2s1)N(O)C(N)=O` (stereo not given) [ZILEUTON], the results for the Activity (with Mus musculus [3]; in [4]) were -10% and -78%, respectively. Besides, the ED50 in the data set filed under Mus musculus [5] and in the data set listed under Mus musculus [9] was 1 mg/kg in each case. Also, the Rate of formation (nM (mg of protein)-1) amounted to 0.7 in the data set listed under Mus musculus [6] and 6.8 in the data set filed under Homo sapiens. In the data set on Mus musculus [7], this compound displayed a Max inhibition of 70. In the data set on Mus musculus [8], this compound came in with an inhibition in vivo at 2 mg/kg of 40%.

`NC(=O)N(O)C1CCCc2cc(OCc3ccccc3)ccc21` (stereo in doubt; 3a) had an IC50 in data set [10] of 1800 nM. Also, the ED50 in the data set filed under Mus musculus [5] came out at 9.9 mg/kg. Also, the Inhibition in the data set listed under Mus musculus [11] came to 67%. The compound also yielded a Max inhibition in the data set with Mus musculus [12] of 61.
